Measurements as given in ChEMBL document CHEMBL1154602, “Toward a rational design of multitarget-directed antioxidants: merging memoquin and lipoic acid molecular frameworks” (J Med Chem, 2009).
Active and inactive are the calls of the source. No cut-off for these calls is given here.

How the values were obtained:
T67 [1] = assay: Antioxidant activity in human T67 cells assessed as inhibition of tert-butyl hydroperoxide-induced ROS production at 10 uM after 24 hrs by fluorescence assay in presence of 2.5 uM sulforaphane treated for 24 hrs before compound addition; format: functional, cell-based
In short: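 T67 cells pretreated with 2.5 μM sulforaphane to raise NQO1 activity; ROS formation induced by t-BuOOH; oxidized form tested at 10 μM; significance set at p ≤ 0.05 versus t-BuOOH + sulforaphane-treated cells.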

[2] = Inhibition of amyloid beta (1 to 42) self-aggregation assessed as amyloid fibril formation at 10 uM by thioflavin-T based fluorometric assay
In short: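 Self-induced Aβ(1-42) aggregation at 50 μM, test compound at 10 μM; percent inhibition reported with SEM.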

Cholinesterase = Cholinesterase (Homo sapiens, UniProt P06276); assay: Inhibition of human recombinant BChE by Ellman's method
Acetylcholinesterase = Acetylcholinesterase (Homo sapiens, UniProt P22303); assay: Inhibition of human recombinant AChE by Ellman's method
In short: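 Human recombinant AChE. IC50 is the inhibitor concentration that decreases enzyme activity by 50%. Values are the mean of two independent measurements, each run in triplicate, with SEM.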

Bos taurus [3] = species: Bos taurus; assay: Antioxidant activity in bovine heart submitochondrial particles assessed as inhibition of antimycin A-induced ROS production at 10 uM pretreated for 30 mins with human NQO1 by fluorescence assay; format: functional
In short: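 Submitochondrial particles given NADH; ROS production triggered by antimycin A. Compound first reduced by 30 min preincubation with purified human NQO1 using NADH as substrate, reaction then stopped with 10 μM dicumarol; tested at 10 μM.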

T67 [4] = assay: Antioxidant activity in human T67 cells assessed as inhibition of tert-butyl hydroperoxide-induced ROS production at 10 uM after 24 hrs by fluorescence assay; format: functional, cell-based
In short: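 T67 cells without sulforaphane pretreatment; ROS formation induced by t-BuOOH; oxidized form tested at 10 μM; significance set at p ≤ 0.05 versus t-BuOOH-treated cells.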

Bos taurus [5] = species: Bos taurus; assay: Antioxidant activity in bovine heart submitochondrial particles assessed as inhibition of antimycin A-induced ROS production at 10 uM by fluorescence assay; format: functional
In short: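 Submitochondrial particles given NADH; ROS production triggered by antimycin A addition. Quinone (oxidized) form tested at 10 μM.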

Chain of Acetylcholinesterase (P22303 whole entry): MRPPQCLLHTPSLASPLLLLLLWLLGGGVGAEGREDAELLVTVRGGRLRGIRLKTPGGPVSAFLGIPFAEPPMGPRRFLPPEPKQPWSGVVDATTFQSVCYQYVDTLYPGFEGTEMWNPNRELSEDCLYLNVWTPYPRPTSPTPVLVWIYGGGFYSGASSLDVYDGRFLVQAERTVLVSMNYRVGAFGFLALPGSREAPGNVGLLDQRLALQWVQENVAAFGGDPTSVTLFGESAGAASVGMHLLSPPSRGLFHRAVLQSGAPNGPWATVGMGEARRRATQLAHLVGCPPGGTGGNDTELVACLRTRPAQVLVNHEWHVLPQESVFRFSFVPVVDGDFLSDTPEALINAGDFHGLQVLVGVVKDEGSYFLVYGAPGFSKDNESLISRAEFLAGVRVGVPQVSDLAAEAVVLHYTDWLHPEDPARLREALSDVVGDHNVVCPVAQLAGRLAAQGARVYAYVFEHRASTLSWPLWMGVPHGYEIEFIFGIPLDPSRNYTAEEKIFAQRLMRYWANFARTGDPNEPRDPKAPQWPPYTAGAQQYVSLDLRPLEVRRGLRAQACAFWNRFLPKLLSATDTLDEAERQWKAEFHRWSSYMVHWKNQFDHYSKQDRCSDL
Chain of Cholinesterase (P06276 whole entry): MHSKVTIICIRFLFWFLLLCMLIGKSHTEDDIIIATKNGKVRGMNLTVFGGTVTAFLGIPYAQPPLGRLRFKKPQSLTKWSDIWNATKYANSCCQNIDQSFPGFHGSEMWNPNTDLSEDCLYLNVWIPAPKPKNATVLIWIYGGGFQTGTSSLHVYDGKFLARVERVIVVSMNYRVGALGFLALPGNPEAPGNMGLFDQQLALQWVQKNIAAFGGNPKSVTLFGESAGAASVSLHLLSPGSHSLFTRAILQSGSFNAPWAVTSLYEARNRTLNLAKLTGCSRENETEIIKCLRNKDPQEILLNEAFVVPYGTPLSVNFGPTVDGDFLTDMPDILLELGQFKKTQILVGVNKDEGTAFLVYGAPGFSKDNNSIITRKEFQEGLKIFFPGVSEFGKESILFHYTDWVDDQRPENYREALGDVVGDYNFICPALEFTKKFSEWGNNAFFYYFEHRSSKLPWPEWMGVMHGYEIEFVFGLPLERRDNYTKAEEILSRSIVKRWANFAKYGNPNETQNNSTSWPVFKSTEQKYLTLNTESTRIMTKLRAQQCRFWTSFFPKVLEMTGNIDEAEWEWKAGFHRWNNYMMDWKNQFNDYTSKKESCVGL

Row | Structure (SMILES) | Activity (T67 [1]) | inhibition [2] [%] | IC50 (Cholinesterase) [nM] | IC50 (Acetylcholinesterase) [nM] | Activity (Bos taurus [3]) | Activity (T67 [4]) | Activity (Bos taurus [5])
1 | O=C(CCCCC1CCSS1)NCCCNc1c2c(nc3cc(Cl)ccc13)CCCC2 (stereo unspecified) | inactive | < 10 |  |  |  |  | 
2 | CCN(CCCNC1=CC(=O)C(NCCCNC(=O)CCCCC2CCSS2)=CC1=O)Cc1ccccc1OC (stereo unspecified) | Active | 19.2 | 212000 | 190 | Active | Active | Active
3 | CCN(CCCCCCNC1=CC(=O)C(NCCCCCCN(CC)Cc2ccccc2OC)=CC1=O)Cc1ccccc1OC [MEMOQUIN] |  |  |  | 1.5 |  |  | 
4 | CCN(CCCCCCNC1=CC(=O)C(NCCCCCCNC(=O)CCCCC2CCSS2)=CC1=O)Cc1ccccc1OC (stereo unspecified) | Active | 45.4 | 4990 | 100 | Active | Active | Active
5 | CCN(CCCNC1=CC(=O)C(NCCCCCCNC(=O)CCCCC2CCSS2)=CC1=O)Cc1ccccc1OC (stereo unspecified) | Active | 31.8 | 11100 | 160 | Active | Active | Active
6 | CCN(CCCCCCNC1=CC(=O)C(NCCCNC(=O)CCCCC2CCSS2)=CC1=O)Cc1ccccc1OC (stereo unspecified) | Active | 34.4 | 21000 | 150 | Active | Active | Active
